Experiments:
Type in all cases: functional, organism-based
[1] = test system: Human immunodeficiency virus 1; experiment: Antiviral activity against HIV1 isolate 5512 with M36I/M and V82T mutation in CBMCs
Procedure, shortened: (§1)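 PI-selected variants were obtained by weekly culture passage with escalating drug, 0.05 μM rising to 0.25–10 μM, and phenotyped at week 38. Cord blood mononuclear cells were infected for 2 h and plated onto fivefold drug dilutions from 0.00064 to 10 μM at 37°C, 5% CO₂. Cells were refed with drug on day 3. Day-7 culture-fluid RT activity gave IC50. Means come from at least two experiments, each in duplicate. Fold change is relative to wild-type virus.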

[2] = test system: Human immunodeficiency virus 2; experiment: Antiviral activity against HIV2 isolate CBL20, CBL23, MVP15132 with 182F mutation in CBMCs; procedure, shortened: as §1
[3] = test system: Human immunodeficiency virus 2; experiment: Antiviral activity against HIV2 isolate CBL20, CBL23, MVP15132 with […] and L99F mutation in CBMCs; procedure, shortened: as §1
[4] = test system: Human immunodeficiency virus 2; experiment: Antiviral activity against wild type HIV2 in CBMCs
Procedure, shortened: (§2)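 Cord blood mononuclear cells were infected for 2 h with wild-type virus (HIV-1: subtype B clinical isolate 5512; HIV-2: isolates CBL-20, CBL-23, MVP-15132). Cells were plated onto fivefold drug dilutions (0.00064–10 μM) at 37°C, 5% CO₂, and refed with drug-containing medium on day 3. RT enzyme assay was run on day 7, and IC₅₀ fitted. Means of ≥2 independent experiments, each in duplicate.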

[5] = test system: Human immunodeficiency virus 2; experiment: Antiviral activity against HIV2 isolate CBL20, CBL23, MVP15132 with 150V mutation in CBMCs; procedure, shortened: as §1
[6] = test system: Human immunodeficiency virus 2; experiment: Antiviral activity against HIV2 isolate CBL20, CBL23, MVP15132 with […] and L90M mutation in CBMCs; procedure, shortened: as §1
[7] = test system: Human immunodeficiency virus 1; experiment: Antiviral activity against HIV1 isolate 5512 with […] and M46L mutation in CBMCs; procedure, shortened: as §1
[8] = test system: Human immunodeficiency virus 2; experiment: Antiviral activity against HIV2 isolate CBL20, CBL23, MVP15132 with 154M mutation in CBMCs; procedure, shortened: as §1
[9] = test system: Human immunodeficiency virus 1; experiment: Antiviral activity against HIV1 isolate 5512 with D30N, […] and […] mutation in CBMCs; procedure, shortened: as §1
[10] = test system: Human immunodeficiency virus 2; experiment: Antiviral activity against HIV2 isolate CBL20, CBL23, MVP15132 with […] and […] mutation in CBMCs; procedure, shortened: as §1
[11] = test system: Human immunodeficiency virus 2; experiment: Antiviral activity against HIV2 isolate CBL20, CBL23, MVP15132 with V62A and L99F mutation in CBMCs; procedure, shortened: as §1
[12] = test system: Human immunodeficiency virus 2; experiment: Antiviral activity against HIV2 isolate CBL20, CBL23, MVP15132 with 182L mutation in CBMCs; procedure, shortened: as §1
[13] = test system: Human immunodeficiency virus 1; experiment: Antiviral activity against wild type HIV1 in CBMCs; procedure, shortened: as §2

Row | Structure (SMILES) | IC50 [1] [nM] | IC50 [2] [nM] | IC50 [3] [nM] | IC50 [4] [nM] | IC50 [5] [nM] | IC50 [6] [nM] | IC50 [7] [nM] | IC50 [8] [nM] | IC50 [9] [nM] | IC50 [10] [nM] | IC50 [11] [nM] | IC50 [12] [nM] | IC50 [13] [nM]
1 | CC(C)CN(C[C@@H](O)[C@H](Cc1ccccc1)NC(=O)O[C@H]1CCOC1)S(=O)(=O)c1ccc(N)cc1 [AMPRENAVIR] | 3 | 965 | > 10000 | 440 | > 10000 | > 10000 | 116 | > 10000 | 19 | > 10000 | 98 | 528 | 26
2 | CC(C)(C)NC(=O)[C@@H]1CN(Cc2cccnc2)CCN1C[C@@H](O)C[C@@H](Cc1ccccc1)C(=O)N[C@H]1c2ccccc2C[C@H]1O [INDINAVIR] | 14 | 544 | 825 | 16 | 72 | 1110 | 45 | 236 | 25 | 388 | 143 | 64 | 27
3 | Cc1cccc(C)c1OCC(=O)N[C@@H](Cc1ccccc1)[C@@H](O)C[C@H](Cc1ccccc1)NC(=O)[C@H](C(C)C)N1CCCNC1=O [LOPINAVIR] | 7 | 145 | 414 | 4 | 203 | 524 | 1 | 481 | – | 375 | 496 | 75 | 2
4 | Cc1c(O)cccc1C(=O)N[C@@H](CSc1ccccc1)[C@H](O)CN1C[C@H]2CCCC[C@H]2C[C@H]1C(=O)NC(C)(C)C [NELFINAVIR] | 10 | 244 | 2240 | 64 | 132 | 2560 | 31 | 624 | 677 | 1750 | 961 | 106 | 14
5 | CCC[C@@]1(CCc2ccccc2)CC(O)=C([C@H](CC)c2cccc(NS(=O)(=O)c3ccc(C(F)(F)F)cn3)c2)C(=O)O1 [TIPRANAVIR] | 192 | 306 | 2910 | 160 | 316 | 145 | 42 | 1110 | 1 | 2030 | 524 | 4440 | 92
